IMP-1 inhibitor: blocks Pseudomonas aeruginosa IMP-1 metallo-beta-lactamase; purified IMP-1, nitrocefin hydrolysis, epi-absorbance fluorescence; inhibition, % at 5.6 µM; actives 0.45% (n = 290,000);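 active = inhibition above the mean plus 3 SD of all compounds in the same screening run, cut at about 4.5% in these data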;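 also: 0% = IMP-1 with DMSO and 100% = DMSO wells lacking enzyme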
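system = purified recombinant IMP-1 beta-lactamase | amount = 0.2 nM IMP-1, as dispensed | medium = HEPES buffer pH 7.1 with ZnSO4 and Brij 35 | times = 25 °C, 15 min preincubation, 25 min reaction | detection = plate fluorescence quenching by hydrolysis product, ex 480/em 530 nm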
VIM-2 inh: inhibitors of Pseudomonas aeruginosa VIM-2 metallo-beta-lactamase | purified VIM-2, nitrocefin hydrolysis, epi-absorbance fluorescence | inhibition, % at 5.6 µM | actives 0.89% (n = 290,000);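 active = inhibition above the mean of all tested compounds plus 3 SD, cutoff set per screening run, cut at about 7.5% in these data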;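 also: red hydrolysis product quenches plate fluorescence so inhibitors raise well fluorescence; 0% = enzyme with DMSO and 100% = DMSO without enzyme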
FID counter: displaces DNA intercalator in HCV helicase counter-screen; DNA fluorescent intercalator displacement, fluorescence; inhibition, % at 7.9 µM; actives 0.17% (n = 290,000); AID 1845; in the data active = inhibition above about 37%;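 also: 0% = vehicle and 100% = reference compound; higher means more ethidium bromide displaced from hairpin DNA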
Mot1-301 SUMO: SUMOylation pathway inhibition by Mot1-301 growth rescue | S. cerevisiae Mot1-301 growth rescue, ATP luminescence, 38.5C; percent above DMSO median, 100 means doubled | actives 1% (n = 320,000) | growth rescue, % at 18.8 µM | AID 2716;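 active = every valid replicate shows activation above 250% relative to neutral control wells; inactive = the rest, any valid replicate at or below 250%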;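 also: OY570 slx delta 5 strain wells were the positive control but not used for scaling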
UBC9 SUMO inh: inhibitors of human SUMOylation (UBC9); inhibition, % at 35 µM; actives 0.36% (n = 290,000); HTRF SUMOylation assay, SAE1/SAE2 + UBC9, in vitro; in the data active = inhibition above about 50%, passing the limit was not always enough
Target sequence (P63279 whole entry, looked up): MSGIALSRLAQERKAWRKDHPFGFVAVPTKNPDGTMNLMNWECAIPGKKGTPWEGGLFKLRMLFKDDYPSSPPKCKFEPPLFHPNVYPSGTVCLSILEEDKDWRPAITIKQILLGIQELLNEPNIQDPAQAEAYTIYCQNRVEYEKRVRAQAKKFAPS
NALP1 yeast inh: inhibitors of NALP1 inflammasome in yeast. AID 2071. inhibition, % at 10 µM. actives 0.61% (n = 280,000). S. cerevisiae NALP1/ASC/caspase-1 growth, X-gal OD620, 72 h; in the data active = inhibition mostly above about 24%, no sharp cut-off; inactive = mostly below about 32%
Mot1 SUMO dose: inhibits SUMO pathway, affecting Mot1-301 yeast growth | S. cerevisiae Mot1-301 galactose growth, ATP luminescence, 24 h; -100 = growth of slx-deleted rescue strain | 2,300 tested, under 10 active | growth activity, percent, % at 42 µM | AID 493004 | shares compounds with Mot1-301 SUMO;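 active = Signal drops as the depositor expects, and the fitted half-maximal dose is no more than ten times the top valid tested dose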;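 also: more negative values mean stronger growth rescue toward the control strain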
Numbers without * were called inactive; · = not tested or not shown; + = active, no number; [ ] = remark or other dose. The list is not random: actives were taken first. Their share in the collection is about 2.9%.

SMILES	IMP-1 inhibitor	VIM-2 inh	FID counter	Mot1-301 SUMO	UBC9 SUMO inh	NALP1 yeast inh	Mot1 SUMO dose
Cc1ccc(C)c(-n2nnnc2SCC(=O)Nc2c(C)n(C)n(-c3ccccc3)c2=O)c1	-4	-4	-19	377*	7	1	0
Cc1ccc(NC(=O)Cn2c(=O)cnc3ccccc32)cc1S(=O)(=O)N(C)C	-1	-3	-16	1	-2	17	·
COc1ccc(-c2cc(=O)c3cc(O)ccc3o2)cc1	-2	-2	-10	554*	1	-6	0
CCc1c(C)c2ccc(OCC(=O)OC(C)C)c(C)c2oc1=O	-4	-1	-2	379	25	-3	1
Cc1cccc(NC(=S)N(CCN(C)C)Cc2cc3cc(C)ccc3[nH]c2=O)c1	1	0	21	-4	-4	10	·
Cc1cc(C)c(NC(=O)Cn2nnc(C(=O)NCc3ccc4c(c3)OCO4)c2N)c(C)c1	-2	-1	-22	-4	8	14	·
CC(C)Cn1cc(C(=O)NCCCN2CCC(C)CC2)c2c3ccccc3n(C)c2c1=O	·	·	·	-17	·	·	·
COc1ccc(OCC(O)CN2C(=O)NC(C)(C)C2=O)cc1 (centres undefined)	-4	-2	-5	+	10	-57	2
CCOC(=O)c1sc2ncn(C(CC)C(=O)OCC)c(=O)c2c1C (centres undefined)	-2	-1	-8	592*	2	4	0
COc1cccc(/C=C/C(=O)OCC(=O)Nc2cc(C(F)(F)F)ccc2Cl)c1	-1	-2	-12	-3	-16	20	·
Cc1ccc2nc(Cl)c(C#N)cc2c1	0	-2	6	189	2	-3	·
CCOc1ccc(-c2nc(C#N)c(N3CCOCC3)o2)cc1	-3	-2	-14	417*	20	-6	-1
CC(C)CCCN1CCN=C1Nc1ccccc1	2	2	7	596*	3	9	0
COC(=O)C1CN(C(=O)COc2ccc(C)cc2)c2ccccc2O1 (centres undefined)	-4	-1	-18	343	12	16	·
CCOC(=O)C1=C(C)OC(N)=C(C#N)C1c1cccc(C)c1 (centres undefined)	-3	-2	-6	2	22	12	·
COc1ccc(S(=O)(=O)NCCc2c[nH]c3ccc(C)cc23)cc1	-2	-1	-10	-20	3	11	·
CC1=NN(c2ccc(C(=O)O)cc2)C(=O)CC1	-1	0	4	2	-5	-3	·
COc1ccccc1OCCCCN1CCN(c2ccccc2OC)CC1	-5	-3	14	-9	-9	47	·
CC(SC#N)C(=O)C12CC3CC(CC(C3)C1)C2 (centres undefined)	-3	-2	-7	386*	-5	-28	-1
O=C(c1ccncc1)N(Cc1ccccc1)Cc1nc2ccccc2c(=O)[nH]1	-4	-6	-7	414*	21	10	0
O=C1c2nccnc2C(=O)N1c1ccc(C(F)(F)F)cc1	-3	-1	6	588*	-8	-14	-1
CC(=O)NNC(=O)c1[nH]c2ccc(Cl)cc2c1-c1ccccc1	-2	-2	-7	11	4	·	·
CC(Oc1ccc([N+](=O)[O-])cc1)C(=O)NCCCN1CCOCC1 (centres undefined)	-5	-4	0	505*	-1	-4	0
C#CCOCCOCCOCCNc1nc(N2CCN(C(=O)[C@H](CCC(=O)O)n3cc(C(N)Cc4ccc(O)cc4)nn3)CC2)nc(N2CCN(C(=O)[C@H](Cc3ccc(O)cc3)n3cc(C(N)[C@H](C)CC)nn3)CC2)n1 (some centres undefined)	·	·	·	·	-2	·	·
Brc1ccc2c(c1)C(c1cccs1)=NNC(c1cccnc1)=N2	-3	-1	-4	24	5	-1	·
SMILES	IMP-1 inhibitor	VIM-2 inh	FID counter	Mot1-301 SUMO	UBC9 SUMO inh	NALP1 yeast inh	Mot1 SUMO dose
Clc1ccc(N=c2ssnc2Cl)nc1	-2	-5	-7	655*	3	-19	0
CN(C)S(=O)(=O)c1ccc(C(=O)/C=C/c2cccnc2)cc1	-1	3	-6	644*	16	-3	0
S=C(c1ccc(N2CCOCC2)cc1)N1CCCCC1	3	-5	-8	367*	7	6	0
Nc1ccc(Nc2ccc([N+](=O)[O-])cc2[N+](=O)[O-])cc1	-2	-2	11	11	4	-2	·
CCCc1nnc(NC(=O)c2cn(CC)c3cc(N4CCN(C)CC4)c(F)cc3c2=O)s1	-1	-1	-2	644*	9	15	0[21 µM]
CN(C)S(=O)(=O)c1ccc(N2CCCC2)c(C(=O)N2CCN(S(=O)(=O)c3ccc(F)cc3)CC2)c1	·	·	·	-8	·	·	·
COc1ccc([N+](=O)[O-])cc1NC(=O)C1CCCN1S(=O)(=O)c1cccs1 (centres undefined)	·	·	·	418*	·	·	0
CC(C)c1ccc(NC(=O)COc2nnc(-c3cccs3)c(-c3cccs3)n2)cc1	-4	-3	-14	810*	-12	10	0
O=C(C1CCC1)N1CCN(S(=O)(=O)c2ccccc2)CC1	·	·	·	366	·	·	·
CC(C)CC(=O)NC(=S)Nc1ccc(S(=O)(=O)Nc2nccs2)cc1	-3	-2	-4	-18	10	29	·
Cc1ccccc1C(=O)Nc1c(C(=O)N2CCN(C)CC2)cnn1-c1ccccc1	-1	-1	-3	-15	-7	13	·
CCC(C(=O)Nc1cccnc1)c1ccccc1 (centres undefined)	0	1	0	422*	12	18	1
CCn1c(SCC(=O)OC)nnc1-c1ccncc1	-2	-2	-6	825*	6	7	0
CCCc1ccc2oc(C(=O)N(Cc3nccn3C)C(C)C)c(C)c2c1	-3	-1	-3	22	4	-9	·
OCCCc1nc2n(n1)C(c1ccccc1)C=C(c1ccc(F)cc1)N2 (centres undefined)	-5	0	-14	-15	-4	6	·
CC(c1ccccn1)N(CCN(C)C)C(=S)Nc1cccc(F)c1 (centres undefined)	1	-7	-10	436*	-7	3	0
CC(=O)N/C(=C\c1ccccc1)C(=O)OCC(=O)c1ccccc1	·	·	·	679*	·	·	0

Assay outcomes from PubChem BioAssay.
